Data as given in PMC3377336 (EMBO Molecular Medicine, 2010).
Structures can show the parent of a compound that is named as a salt. Where two headings read alike, the source gives them in different places.

Assays:
NB TICs [1] = assay: Sphere-formation secondary assay, NB TICs; assay type: cell-based, human; conditions: for Fold difference in potency (EC50, sphere formation) NB TICs vs SKPs: text and legends
NB67 cells [2] = system: NB67 cells
NB12 xenograft tumours [3] = assay: NB12 xenograft tumours in NOD/SCID mice; assay type: in vivo; conditions: 14 days
NB67 cells [4] = assay: Secondary assay on NB67 TICs; conditions: same patient as NB12, 2 years later
SKPs = assay: Sphere-formation secondary assay, SKPs; assay type: cell-based, human; conditions: up to doses of 1 µM
SMS-KCNR cells = assay: Sphere-formation secondary assay, SMS-KCNR; assay type: cell-based, human; conditions: up to doses of 1 µM
NB88R2 xenograft tumours = NB88R2 xenograft tumours in NOD/SCID mice; assay type: in vivo; conditions: NB88 tumours; 3 mg/kg IP daily, 14 days
NB12 xenograft tumours [5] = assay: Sphere formation of cells re-isolated from treated NB12 xenograft tumours; assay type: in vivo, NOD/SCID mice; conditions: dissociated tumours, methylcellulose, 10 days; 3 mg/kg IP daily
SK-N-AS cells = assay: alamarBlue dose-response assay; assay type: cell-based, human; conditions: serial dilutions, alamarBlue day 6, read day 7
SH-SY5Y cells = assay: alamarBlue dose-response assay; assay type: cell-based, human; conditions: serial dilutions, alamarBlue day 6, read day 7
NB12 TICs = assay: Cell viability by trypan blue exclusion; assay type: cell-based, human; conditions: 50 nM rapamycin
[6] = system: p70S6K and S6RP phosphorylation; assay: Immunoblot of mTOR target proteins; assay type: cell-based, human; conditions: 50 nM, 1 h
NB TICs [7] = assay: Apoptosis: nuclear morphology, sub-2n DNA content, cleaved PARP; assay type: cell-based, human; conditions: 50 nM rapamycin
Summary of the method: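 NB12 cells (40,000) on lysine/laminin-coated chamber slides, treated in duplicate 24 h after plating, then fixed with 4% paraformaldehyde and 0.5 µg/ml Hoechst 33342; nuclei counted in 15 random fields. For DNA content and blots, 200,000 NB TICs per 25 cm2 flask were treated 48 h post-plating. Cells were ethanol-fixed, RNaseA/propidium iodide 1 h 37 °C, flow cytometry. NP-40 lysates were immunoblotted for cleaved PARP.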

With `COc1ccc2c(c[n+](C)c3c4cc5c(cc4ccc23)OCO5)c1OC` [Chelerythrine chloride] the “Selective cytotoxicity for NB TICs (PKC inhibitors)” value (NB TICs [1]; sphere formation, NB TICs vs SKPs) was “selectively cytotoxic”.

For `COc1cc2c(c(OC)c1OC)-c1ccc(OC)c(=O)cc1[C@@H](NC(C)=O)CC2` [Colchicine], the “Cytotoxicity to NB67 cells” value (NB67 cells [2]) was “not cytotoxic”.

In the case of `CO[C@H]1C=C[C@@]23c4cc5c(cc4CN(C[C@@H]2O)[C@H]3C1)OCO5` [Crinamine], the “Fold difference in potency (EC50, sphere formation) NB TICs vs SKPs” value (from here on “Fold difference in potency”) (NB TICs [1]) is reported as greater than 50 fold.

`C=C1C(=O)O[C@H]2[C@H]1CC/C(C)=C/CC[C@@]1(C)O[C@@H]21` [Parthenolide] was tested, and the “Fold difference in potency” value (NB TICs [1]) was 3-50 fold.

For `COc1cc([C@@H]2c3cc4c(cc3[C@H](O)[C@H]3COC(=O)[C@H]23)OCO4)cc(OC)c1OC` [Podophyllotoxin], the “Cytotoxicity to NB67 cells” value (NB67 cells [2]) was “not cytotoxic”.

In the case of `CCN(CC)CCCC(C)Nc1c2ccc(Cl)cc2nc2ccc(OC)cc12` (stereo not drawn) [Quinacrine dihydrochloride], the “Fold difference in potency” value (NB TICs [1]) is reported as 3-50 fold.

`COc1cc([C@@H]2c3cc4c(cc3[C@@H](O[C@@H]3O[C@@H]5CO[C@@H](c6cccs6)O[C@H]5[C@H](O)[C@H]3O)[C@H]3COC(=O)[C@H]23)OCO4)cc(OC)c1O` [Teniposide] was tested, and the “Fold difference in potency” value (NB TICs [1]) was greater than 10 fold.

For `CC[C@]1(O)C[C@@H]2CN(CCc3c([nH]c4ccccc34)[C@@](C(=O)OC)(c3cc4c(cc3OC)N(C)[C@H]3[C@@](O)(C(=O)OC)[C@H](OC(C)=O)[C@]5(CC)C=CCN6CC[C@]43[C@@H]65)C2)C1` [Vinblastine sulfate], the “Fold difference in potency” value (NB TICs [1]) was greater than 10 fold, the “Reduction of tumour weight relative to vehicle-treated controls” value (NB12 xenograft tumours [3]; 0.25 mg/kg IP daily) was 43.4% and the “Cytotoxicity to NB67 cells” value (NB67 cells [4]) was “not cytotoxic”.

`CC[C@]1(O)C[C@H]2CN(CCc3c([nH]c4ccccc34)[C@@](C(=O)OC)(c3cc4c(cc3OC)N(C=O)[C@H]3[C@@](O)(C(=O)OC)[C@H](OC(C)=O)[C@]5(CC)C=CCN6CC[C@]43[C@@H]65)C2)C1` [Vincristine sulfate] was tested, and the “Cytotoxicity to NB67 cells” value (NB67 cells [4]) was “not cytotoxic”.

With `CO[C@H]1C[C@@H]2CC[C@@H](C)[C@@](O)(O2)C(=O)C(=O)N2CCCC[C@H]2C(=O)O[C@H]([C@H](C)C[C@@H]2CC[C@@H](O)[C@H](OC)C2)CC(=O)[C@H](C)/C=C(\C)[C@@H](O)[C@@H](OC)C(=O)[C@H](C)C[C@H](C)/C=C/C=C/C=C/1C` [rapamycin] the “Effect on sphere formation of SKPs” value (SKPs) was “little effect”, the “Effect on sphere formation of SMS-KCNR cells” value (SMS-KCNR cells) was “little effect” and the “Reduction of tumour weight relative to vehicle-treated controls” value (NB12 xenograft tumours [3]; 3 mg/kg IP daily) was 82.6%. The “Reduction of tumour weight relative to vehicle-treated controls” value (NB88R2 xenograft tumours) was 74.0%, the “Reduction of sphere-forming ability in treated tumours” value (NB12 xenograft tumours [5]) was 7.75 fold and the “Sensitivity of SK-N-AS cells, alamarBlue assay” value (SK-N-AS cells) was “not effective”. For the same molecule, the “Sensitivity of SH-SY5Y cells, alamarBlue assay” value (SH-SY5Y cells) was “not effective”, the “Time to decrease of cell viability (trypan blue exclusion)” value (NB12 TICs) was 24 h and the “Phosphorylation of p70S6K and S6RP” value [6] was “rapidly inhibited”. For the same molecule, the “Apoptosis in NB12 and NB122R cells” value (NB TICs [7]) was “induced features of apoptosis”.
